Each compound was assayed on Aorta (assay: Vasorelaxant activity in Wistar rat thoracic aortic ring assessed as inhibition of norepinephrine hydrochloride-induced contraction treated after noradrenaline challenge). Conditions: not given; call rule not given here.
Format: functional, tissue-based
How it was run: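 Aortic ring preparations held under resting tension below 2 g and allowed to stabilise for 2 h. Contraction to norepinephrine hydrochloride (10^-6 M) was recorded before and after exposure to increasing concentrations of test compound. Tension was measured isometrically. Compounds were taken from 0.01 M DMSO stocks, and DMSO-alone controls were run at matching concentrations. Activity was reported as IC50.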
For `Cc1cc(-c2ccccc2)nc(Nc2ccc3oc(=O)ccc3c2)n1`, the IC50 was “Not Active”. In the case of `COc1ccc2ccc(=O)oc2c1C(=O)/C=C/c1ccc(C)cc1`, the IC50 is reported as “Not Active”. In the case of `COc1ccc2ccc(=O)oc2c1-c1cc(-c2ccc([N+](=O)[O-])cc2)nc(N)n1`, the IC50 is reported as “Not Active”.

Same assay, conditions: Rattus norvegicus, Wistar, Aorta; read-out: IC50
Work on `COc1ccc2ccc(=O)oc2c1C(C)=O` yielded an IC50 of 479 µM. For `CCN(CC)c1ccc(-c2nc(Nc3ccc4oc(=O)ccc4c3)[nH]c(=O)c2C#N)cc1`, the IC50 was 421 µM. With `Nc1ccc2oc(=O)ccc2c1` the IC50 was 532 µM. `N=C(N)Nc1ccc2oc(=O)ccc2c1` gave an IC50 of 418 µM. Work on `Cc1cc(=O)[nH]c(Nc2ccc3oc(=O)ccc3c2)n1` yielded an IC50 of 700 µM. `Cc1cc(Cl)nc(Nc2ccc3oc(=O)ccc3c2)n1` gave an IC50 of 468 µM. `CCN(CC)c1cc(C)nc(Nc2ccc3oc(=O)ccc3c2)n1` gave an IC50 of 495 µM. In the case of `Cc1cc(C)nc(Nc2ccc3oc(=O)ccc3c2)n1`, the IC50 is reported as 411 µM. For `O=c1cc(O)nc(Nc2ccc3oc(=O)ccc3c2)[nH]1`, the IC50 was 816 µM. Work on `O=c1ccc2cc(Nc3nc(Cl)cc(Cl)n3)ccc2o1` yielded an IC50 of 453 µM. Compound `Cc1nc(Nc2ccc3oc(=O)ccc3c2)nc(Cl)c1CCCl` has an IC50 of 700 µM. With `N#Cc1c(N)nc(Nc2ccc3oc(=O)ccc3c2)nc1-c1ccccc1` the IC50 was 595 µM. In the case of `N/C(=N/O)c1c(N)nc(Nc2ccc3oc(=O)ccc3c2)nc1-c1ccccc1`, the IC50 is reported as 468 µM. Work on `N#Cc1c(-c2ccccc2)nc(Nc2ccc3oc(=O)ccc3c2)[nH]c1=O` yielded an IC50 of 547 µM. With `N/C(=N/O)c1c(-c2ccccc2)nc(Nc2ccc3oc(=O)ccc3c2)[nH]c1=O` the IC50 was 466 µM. Work on `COc1ccc2ccc(=O)oc2c1C(=O)/C=C/c1ccc(C)o1` yielded an IC50 of 566 µM. Work on `COc1ccc2ccc(=O)oc2c1C(=O)/C=C/c1cccs1` yielded an IC50 of 371 µM. With `COc1ccc2ccc(=O)oc2c1C(=O)/C=C/c1ccccc1` the IC50 was 526 µM. In the case of `COc1ccc2ccc(=O)oc2c1C(=O)/C=C/c1ccc(C(F)(F)F)cc1`, the IC50 is reported as 374 µM. `COc1ccc2ccc(=O)oc2c1C(=O)/C=C/c1ccc(SC)cc1` showed an IC50 of 705 µM. `COc1ccc2ccc(=O)oc2c1C(=O)/C=C/c1ccc([N+](=O)[O-])cc1` gave an IC50 of 700 µM. Compound `COc1ccc2ccc(=O)oc2c1-c1cc(-c2ccc(C)o2)nc(N)n1` has an IC50 of 1230 µM. For `COc1ccc2ccc(=O)oc2c1-c1cc(-c2cccs2)nc(N)n1`, the IC50 was 650 µM. `COc1ccc2ccc(=O)oc2c1-c1cc(-c2ccccc2)nc(N)n1` was tested, and the IC50 was 800 µM. In the case of `COc1ccc2ccc(=O)oc2c1-c1cc(-c2ccc(C)cc2)nc(N)n1`, the IC50 is reported as 932 µM. In the case of `COc1ccc2ccc(=O)oc2c1-c1cc(-c2ccc(C(F)(F)F)cc2)nc(N)n1`, the IC50 is reported as 1060 µM. `COc1ccc2ccc(=O)oc2c1-c1cc(-c2ccc(SC)cc2)nc(N)n1` showed an IC50 of 1140 µM. Work on `COc1cc2nc(N3CCN(C(=O)c4ccco4)CC3)nc(N)c2cc1OC` [PRAZOSIN] yielded an IC50 of 487 µM.

Same assay, conditions: Rattus norvegicus, Wistar, Aorta; read-out: pIC50 (converted)
Work on `COc1ccc2ccc(=O)oc2c1-c1cc(-c2ccccc2)nc(N)n1` yielded an IC50 of 1250 µM. With `COc1ccc2ccc(=O)oc2c1-c1cc(-c2ccc(C)cc2)nc(N)n1` the IC50 was 1070 µM. Work on `COc1ccc2ccc(=O)oc2c1-c1cc(-c2ccc(SC)cc2)nc(N)n1` yielded an IC50 of 876 µM.

From ChEMBL document CHEMBL1828630, “Design, synthesis and vasorelaxant evaluation of novel coumarin-pyrimidine hybrids” (Bioorg Med Chem, 2011)
